Published values from different studies.
Lines come from different studies, so protocols differ.
Organism: Severe acute respiratory syndrome coronavirus 2

| SMILES | test | test system | setting | IC50 |
| --- | --- | --- | --- | --- |
| CCCCCOc1ccc(-c2ccc(-c3ccc(C(=O)N[C@H]4C[C@@H](O)[C@@H](O)NC(=O)[C@@H]5[C@@H](O)[C@@H](C)CN5C(=O)[C@H]([C@@H](C)O)NC(=O)[C@H]([C@H](O)[C@@H](O)c5ccc(O)cc5)NC(=O)[C@@H]5C[C@@H](O)CN5C(=O)[C@H]([C@@H](C)O)NC4=O)cc3)cc2)cc1 | viral replication, inhibitor | Vero | 24 h | 5.4 µg/mL |
| CC(Nc1nc(N2CCNCC2)nc2ccccc12)c1ccccc1N (stereo not drawn) | viral entry, inhibitor |  | pseudovirus | 35.5 µM |
| CCCC(CCC)C(=O)O | viral replication, inhibitor | Huh-7 |  | > 2 µM |
| COc1ccc(NC(=O)c2c(N)nc(S[C@@H]3O[C@H](COC(C)=O)[C@@H](OC(C)=O)[C@H](OC(C)=O)[C@H]3OC(C)=O)[nH]c2=S)cc1 | viral replication | Vero C1008 | 72 h | 169 µM |
| Cc1cccc(C)c1OCC(=O)N[C@@H](Cc1ccccc1)[C@@H](O)C[C@H](Cc1ccccc1)NC(=O)[C@H](C(C)C)N1CCCNC1=O | viral replication, inhibitor | Vero C1008 |  | 7.79 to 12 µM |
| C=C[C@@H]1C[C@]1(NC(=O)[C@@H]1C[C@@H](Oc2ncc(OC)c3ccc(Cl)cc23)CN1C(=O)[C@@H](NC(=O)OC(C)(C)C)C(C)(C)C)C(=O)NS(=O)(=O)C1CC1 | viral replication | HEK-293T |  | 48.4 µM |
| CCOP(=O)(OCC)N1C/C(=C\c2ccccc2)C(=O)C2(C1)C(c1ccccc1)CN(C)C21C(=O)Nc2ccc(Cl)cc21 (stereo not drawn) | viral replication, inhibitor | Vero C1008 | 72 h | 10.4 µM |
| CN(C)CCCN1c2ccccc2Sc2ccc(Cl)cc21 | viral replication, inhibitor | Vero C1008 |  | 3.14 µM |
| Cc1ccc(NC(=O)c2c(N)nc(S[C@@H]3O[C@H](CO)[C@H](O)[C@H](O)[C@H]3O)[nH]c2=S)cc1 | viral replication | Vero C1008 | 72 h | 34 µM |
| NC(=O)c1nc(F)c[nH]c1=O | viral replication, inhibitor | Vero C1008 |  | > 100 µM |
| O=c1c(O[C@@H]2O[C@H](CO)[C@@H](O)[C@H](O)[C@H]2O)c(-c2ccc(O)c(O)c2)oc2cc(O)cc(O)c12 | viral replication, inhibitor | Huh-7 |  | > 2 µM |
| CCC(CC)COC(=O)[C@H](C)N[P@](=O)(OC[C@H]1O[C@@](C#N)(c2ccc3c(N)ncnn23)[C@H](O)[C@@H]1O)Oc1ccccc1 | viral replication, inhibitor | Calu-3 | 40 h | 0.389 µM |
| CCN(CC)CCOc1ccc(C(O)(Cc2ccc(Cl)cc2)c2ccc(C)cc2)cc1 (stereo not drawn) | viral replication | Vero C1008 |  | 0.759 µM |
| CCC(CC)COC(=O)[C@H](C)N[P@](=O)(OC[C@H]1O[C@@](C#N)(c2ccc3c(N)ncnn23)[C@H](O)[C@@H]1O)Oc1ccccc1 | plaque formation, inhibitor | Vero C1008 |  | 0.19 µM |
| Fc1ccc([C@@H]2CCNC[C@H]2COc2ccc3c(c2)OCO3)cc1 | viral replication | Vero C1008 |  | 3.55 µM |
| CCCCc1oc2ccc(NS(C)(=O)=O)cc2c1C(=O)c1ccc(OCCCN(CCCC)CCCC)cc1 | viral replication, inhibitor | Calu-3 | 40 h | 2.95 µM |
| CC(=O)OC[C@H]1O[C@@H](Sc2nc(N)c(C(=O)Nc3ccccc3)c(=S)[nH]2)[C@H](OC(C)=O)[C@@H](OC(C)=O)[C@@H]1OC(C)=O | viral replication | Vero C1008 | 72 h | 126 µM |
| O=C(Nc1ccc([N+](=O)[O-])cc1Cl)c1cc(Cl)ccc1O | viral replication, inhibitor | Huh-7 |  | 0.142 µM |
| CCN(CC)CCOc1ccc2c(c1)C(=O)c1cc(OCCN(CC)CC)ccc1-2 | viral replication, inhibitor | Vero | 24 h | 79.2 µM |
| Cc1cccc(/C=N/Nc2cc(N3CCOCC3)nc(OCCc3ccccn3)n2)c1 | viral replication, inhibitor | Vero C1008 |  | 0.012 µM |
| CC(CN1c2ccccc2Sc2ccccc21)N(C)C (stereo not drawn) | viral replication, inhibitor | Vero C1008 |  | 9.21 µM |
| CCCCCCCCC=CCCCCCCCC(=O)NCCO | viral replication, inhibitor | Huh-7 |  | > 2 µM |
| CC(C)(C)OC(=O)N[C@H]1CCCCC/C=C\[C@@H]2C[C@@]2(C(=O)NS(=O)(=O)C2CC2)NC(=O)[C@@H]2C[C@@H](OC(=O)N3Cc4cccc(F)c4C3)CN2C1=O | viral replication | HEK-293T |  | > 50 µM |
| O=C1CCC(N2C(=O)c3ccccc3C2=O)C(=O)N1 (stereo not drawn) | viral replication, inhibitor | Huh-7 |  | > 2 µM |

| SMILES | test | test system | setting | IC50 |
| --- | --- | --- | --- | --- |
| COc1c(O)cc2oc(-c3ccccc3)cc(=O)c2c1O | viral replication, inhibitor | Vero C1008 |  | 15.1 µM |
| CC[C@@H](C)[C@@H]1NC(=O)[C@@H]2CCCN2C(=O)[C@H](Cc2ccccc2)N(C)C(=O)[C@H](Cc2ccccc2)NC(=O)[C@H](C(C)C)N(C)C(=O)[C@@H]([C@H](C)CC)OC(=O)[C@H](C(C)(C)O)N(C)C(=O)[C@H](CC(C)C)NC(=O)[C@H](C(C)C)N(C)C1=O | viral replication, inhibitor | Calu-3 | 40 h | 4.53 µM |
| CCCCc1oc2ccc(NS(C)(=O)=O)cc2c1C(=O)c1ccc(OCCCN(CCCC)CCCC)cc1 | viral replication, inhibitor | Vero C1008 |  | 1.5 µM |
| Nc1nc(S[C@@H]2O[C@H](CO)[C@H](O)[C@H](O)[C@H]2O)[nH]c(=S)c1C(=O)Nc1ccccc1 | viral replication | Vero C1008 | 72 h | 18.5 µM |
| COc1ccc([C@@H]2Sc3ccccc3N(CCN(C)C)C(=O)[C@@H]2OC(C)=O)cc1 | viral replication, inhibitor | Vero C1008 |  | > 45 µM |
| COc1cc2c(cc1OC)C(=O)C(CC1CCN(Cc3ccccc3)CC1)C2 (stereo not drawn) | viral replication, inhibitor | A549-ACE2 |  | 7.76 µM |
| CC(C)C(=O)OCC(=O)[C@@]12O[C@H](C3CCCCC3)O[C@@H]1C[C@H]1[C@@H]3CCC4=CC(=O)C=C[C@]4(C)[C@H]3[C@@H](O)C[C@@]12C | viral replication | VeroE6/TMPRSS2 |  | 8 µM |
| Nc1nc(S[C@@H]2O[C@H](CO)[C@@H](O)[C@H](O)[C@H]2O)[nH]c(=S)c1C(=O)Nc1ccc(Cl)cc1 | viral replication | Vero C1008 | 72 h | 45.3 µM |
| Nc1nc2nc[nH]c2c(=S)[nH]1 | viral replication, inhibitor | Huh-7 |  | 0.178 µM |
| COc1cccc2c1CCCC2CCCN1CCN(C2CCCCC2)CC1 (stereo not drawn) | viral replication, inhibitor | A549-ACE2 |  | 0.407 µM |
| CCN(CC)CCS(=O)(=O)[C@@H]1CCN2C(=O)c3coc(n3)CC(=O)C[C@H](O)/C=C(C)/C=C/CNC(=O)/C=C/[C@@H](C)[C@@H](C(C)C)OC(=O)[C@@H]12 | viral replication, inhibitor | Huh-7 |  | > 2 µM |
| COc1cc2c(cc1OC)CN(CCc1ccc(NC(=O)c3cccc4c(=O)c5cccc(OC)c5[nH]c34)cc1)CC2 | viral replication, inhibitor | A549-ACE2 |  | 3.89 µM |
| CC(C)(C)[C@@H]1NC(=O)O[C@@H]2CCC[C@H]2OC/C=C/C(F)(F)c2nc3ccccc3nc2O[C@@H]2C[C@@H](C(=O)N[C@]3(C(=O)NS(=O)(=O)C4(C)CC4)C[C@H]3C(F)F)N(C2)C1=O | viral replication | HEK-293T |  | > 50 µM |
| OC(c1cc(C(F)(F)F)nc2c(C(F)(F)F)cccc12)C1CCCCN1 (stereo not drawn) | viral replication, inhibitor | Vero C1008 |  | 7.11 µM |
| COCCCC/C(=N\OCCN)c1ccc(C(F)(F)F)cc1 | viral replication, inhibitor | A549-ACE2 |  | 2.09 µM |
| CCN(CC)CCCC(C)Nc1ccnc2cc(Cl)ccc12 (stereo not drawn) | viral replication, inhibitor | Vero C1008 |  | 42 µM |
| CC(C)CCCCCCCCC[C@@H]1CC(=O)N[C@@H](CCC(=O)O)C(=O)N[C@@H](CC(C)C)C(=O)N[C@H](CC(C)C)C(=O)N[C@@H](C(C)C)C(=O)N[C@@H](CC(=O)O)C(=O)N[C@H](CC(C)C)C(=O)N[C@@H](CC(C)C)C(=O)O1 | viral replication, inhibitor | Vero | 24 h | > 0.4 µg/mL |
| Fc1ccc(-n2cc(CCCCN3CCC4(CC3)OCc3ccccc34)c3ccccc32)cc1 | viral replication, inhibitor | A549-ACE2 |  | 2.04 µM |
| Nc1nc(S)[nH]c(=S)c1C(=O)Nc1ccc(Cl)cc1 | viral replication | Vero C1008 | 72 h | 289 µM |
| COc1ccc2c(c1)[C@]13CCCC[C@@H]1[C@H](C2)N(C)CC3 | viral replication, inhibitor | A549-ACE2 |  | 4.17 µM |
| C=C1C(=O)[C@@]23[C@H](O)C[C@@H]4C(C)(C)C(=O)CC[C@@]4(C)[C@@H]2CC[C@@H]1[C@H]3O | viral replication, inhibitor | Calu-3 | 40 h | 2.9 µM |
| CC(C)[N+]1(C)[C@@H]2CC[C@H]1C[C@@H](OC(=O)C(CO)c1ccccc1)C2 (stereo partly drawn) | viral replication, inhibitor | Huh-7 |  | 0.056 µM |
| CCCCCCCCCCCCCCCC(=O)N[C@H]1C[C@@H](O)[C@@H](O)NC(=O)[C@@H]2[C@@H](O)[C@@H](C)CN2C(=O)[C@H]([C@@H](C)O)NC(=O)[C@H]([C@H](O)[C@@H](O)c2ccc(O)cc2)NC(=O)[C@@H]2C[C@@H](O)CN2C(=O)[C@H]([C@@H](C)O)NC1=O | viral replication, inhibitor | Vero | 24 h | 1.3 µg/mL |
| CC(C)(C)CC(C)(C)c1ccc(O)c(Cc2ccc(Cl)cc2Cl)c1 | viral replication, inhibitor | Calu-3 | 40 h | 3.26 µM |
